Reference: ChEMBL document CHEMBL3862036, “Biphenyl Pyridazinone Derivatives as Inhaled PDE4 Inhibitors: Structural Biology and Structure-Activity Relationships” (J Med Chem, 2016)

How the values were obtained:
[1] = Inhibition of PDE4 in PBMC (unknown origin) assessed as reduction in LPS-induced TNFalpha production incubated for 24 hrs by ELISA; conditions: Homo sapiens
[2] = Inhibition of PDE4 in human whole blood assessed as reduction in LPS-induced TNFalpha production incubated for 24 hrs by ELISA; type: tissue-based
How it was run: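 Human whole blood was preincubated with LPS (final 1 μg/mL) for 10 min at 37 °C with rocking. 200 μL was added to wells holding increasing inhibitor concentrations in 100% DMSO. Plates were incubated 24 h at 37 °C under agitation, then placed on ice, diluted with PBS and centrifuged at 800g, 4 °C, for 15 min before TNF-α measurement.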

[3] = Drug metabolism in human liver S9 fraction assessed as glucuronidation in presence of PAPS and UDPGA incubated for 20 mins; type: ADME, subcellular; conditions: read-out: Drug metabolism
[4] = tested on: Rattus norvegicus; test: Anti-inflammatory activity in Sprague-Dawley rat assessed as inhibition of LPS-induced neutrophilia at 10 to 1000 ug/kg, it administered as suspension with Penn-Century micro-sprayer aerosolizer dosed 1 hrs before LPS challenge and measured 5 hrs post dose; type: functional; conditions: inhaled or nasal
How it was run: (§1)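 Suspensions in PBS/0.2% Tween 80 were homogenized, with lower doses made by 1:10 dilutions. 0.2 mL was given intratracheally by MicroSprayer to isoflurane-anesthetized fasted male Sprague-Dawley rats (230–280 g). At 1 or 18 h, rats received nebulized LPS (30 mL of a 1:100 PBS dilution of 100 mg/10 mL stock) over 40 min. Four hours later, BAL neutrophils were counted by flow cytometry.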

[5] = tested on: Rattus norvegicus; test: Anti-inflammatory activity in Sprague-Dawley rat assessed as inhibition of LPS-induced neutrophilia at 1000 ug/kg, it administered as suspension with Penn-Century micro-sprayer aerosolizer dosed 18 hrs before LPS challenge and measured 22 hrs post dose; type: functional; conditions: inhaled or nasal; how it was run: as §1
[6] = tested on: Rattus norvegicus; test: Anti-inflammatory activity in Sprague-Dawley rat assessed as inhibition of LPS-induced neutrophilia at 1000 ug/kg, it administered as dry powder with lactose carrier through Penn-Century insufflator dosed 1 hrs before LPS challenge and measured 5 hrs post dose; type: functional
How it was run: (§2)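 Compounds were micronized, comixed with lactose, and 5 mg of the mixture was insufflated intratracheally into isoflurane-anesthetized fasted male Sprague-Dawley rats (230–280 g). LPS aerosol (30 mL of a 1:100 PBS dilution of 100 mg/10 mL stock) was nebulized for 40 min at 1 or 18 h post-dose. BAL was taken 4 h later and neutrophils counted by flow cytometry. Controls: lactose alone, lactose+LPS, fluticasone (10% in lactose).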

[7] = tested on: Rattus norvegicus; test: Anti-inflammatory activity in Sprague-Dawley rat assessed as inhibition of LPS-induced neutrophilia at 1000 ug/kg, it administered as dry powder with lactose carrier through Penn-Century insufflator dosed 18 hrs before LPS challenge and measured 22 hrs post dose; type: functional; how it was run: as §2
[8] = tested on: Rattus norvegicus; test: Anti-inflammatory activity in Sprague-Dawley rat assessed as inhibition of LPS-induced neutrophilia at 1000 ug/kg, it administered as suspension with Penn-Century micro-sprayer aerosolizer dosed 1 hrs before LPS challenge and measured 5 hrs post dose; type: functional; conditions: inhaled or nasal; how it was run: as §1
[9] = target: T1, Adenosine receptor A1 (Homo sapiens, UniProt P30542); test: Antagonist activity at adenosine A1 receptor (unknown origin)
T1 sequence (P30542 whole entry): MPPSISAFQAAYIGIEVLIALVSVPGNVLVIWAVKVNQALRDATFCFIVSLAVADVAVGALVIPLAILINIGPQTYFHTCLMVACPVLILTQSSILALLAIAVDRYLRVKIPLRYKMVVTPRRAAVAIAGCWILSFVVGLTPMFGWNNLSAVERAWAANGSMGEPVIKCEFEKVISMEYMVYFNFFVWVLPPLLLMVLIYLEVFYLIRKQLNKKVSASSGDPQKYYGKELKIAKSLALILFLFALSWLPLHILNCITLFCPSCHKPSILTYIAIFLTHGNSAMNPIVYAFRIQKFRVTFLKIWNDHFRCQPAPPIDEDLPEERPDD

[10] = target: Adenosine receptor A2a (Homo sapiens, UniProt P29274); test: Antagonist activity at adenosine A2a receptor (unknown origin)
Sequence of Adenosine receptor A2a (P29274 whole entry): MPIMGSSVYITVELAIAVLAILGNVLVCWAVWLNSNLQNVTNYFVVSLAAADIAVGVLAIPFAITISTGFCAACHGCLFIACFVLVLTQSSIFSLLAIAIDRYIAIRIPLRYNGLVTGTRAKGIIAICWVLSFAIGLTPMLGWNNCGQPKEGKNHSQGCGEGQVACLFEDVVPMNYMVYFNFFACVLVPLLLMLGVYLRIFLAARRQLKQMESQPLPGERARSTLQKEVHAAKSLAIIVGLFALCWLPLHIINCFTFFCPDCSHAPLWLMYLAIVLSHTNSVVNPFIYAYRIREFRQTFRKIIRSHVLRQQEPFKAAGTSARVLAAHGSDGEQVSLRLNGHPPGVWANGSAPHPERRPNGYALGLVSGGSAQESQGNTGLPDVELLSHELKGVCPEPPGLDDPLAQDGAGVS

[11] = target: T2, Adenosine receptor A2b (Homo sapiens, UniProt P29275); test: Antagonist activity at adenosine A2b receptor (unknown origin)
T2 sequence (P29275 whole entry): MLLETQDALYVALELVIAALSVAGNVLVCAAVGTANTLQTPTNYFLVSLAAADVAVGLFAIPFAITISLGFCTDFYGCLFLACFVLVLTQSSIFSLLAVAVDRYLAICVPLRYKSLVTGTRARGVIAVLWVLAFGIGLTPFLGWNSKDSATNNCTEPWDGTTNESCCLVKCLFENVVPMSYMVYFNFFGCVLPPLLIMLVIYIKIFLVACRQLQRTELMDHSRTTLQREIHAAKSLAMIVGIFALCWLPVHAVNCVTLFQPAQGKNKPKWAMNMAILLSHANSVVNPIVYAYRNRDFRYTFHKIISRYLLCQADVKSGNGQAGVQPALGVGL

[12] = Pro-inflammatory activity in Sprague-Dawley rat assessed as induction of neutrophilia at 1000 ug/kg, it administered as dry powder with lactose carrier through Penn-Century insufflator; conditions: in vivo, inhaled_or_intranasal, 1 mg/kg
[13] = tested on: Rattus norvegicus; test: Anti-inflammatory activity in Sprague-Dawley rat assessed as inhibition of LPS-induced neutrophilia at 100 ug/kg, it administered as suspension with Penn-Century micro-sprayer aerosolizer dosed 1 hrs before LPS challenge and measured 5 hrs post dose; type: functional; conditions: inhaled or nasal; how it was run: as §1
[14] = tested on: Rattus norvegicus; test: Anti-inflammatory activity in Sprague-Dawley rat assessed as inhibition of LPS-induced neutrophilia at 100 ug/kg, it administered as suspension with Penn-Century micro-sprayer aerosolizer dosed 18 hrs before LPS challenge and measured 22 hrs post dose; type: functional; conditions: inhaled or nasal; how it was run: as §1
[15] = tested on: Rattus norvegicus; test: Anti-inflammatory activity in Sprague-Dawley rat assessed as inhibition of LPS-induced neutrophilia at 25 ug/kg, it administered as suspension with Penn-Century micro-sprayer aerosolizer dosed 1 hrs before LPS challenge and measured 5 hrs post dose; type: functional; conditions: inhaled or nasal; how it was run: as §1
[16] = tested on: Rattus norvegicus; test: Anti-inflammatory activity in Sprague-Dawley rat assessed as inhibition of LPS-induced neutrophilia at 300 ug/kg, it administered as suspension with Penn-Century micro-sprayer aerosolizer dosed 18 hrs before LPS challenge and measured 22 hrs post dose; type: functional; conditions: inhaled or nasal; how it was run: as §1

IC50 [1] [nM] | IC50 [2] [nM] | metabolised at 20 min [3] [%] | IC50 [9] [nM] | IC50 [10] [nM] | IC50 [11] [nM] | SMILES | inhibition in vivo at 1 mg/kg [5] [%] | other results
0.88 | 207 | 8 | – | – | – | CCn1nc(-c2cccc(-c3cc(F)ccc3O)c2)cc(NC(=O)Nc2c(Cl)cncc2Cl)c1=O | 14 | ED50 [4]: 0.101 mg/kg; inhibition in vivo at 1 mg/kg [6]: 51%; inhibition in vivo at 1 mg/kg [7]: 0%
0.54 | 190 | 56 | 5 | 434 | 263 | CCn1nc(-c2cccc(-c3cccc(CC(=O)O)c3)c2)cc(NC(=O)Nc2c(Cl)cncc2Cl)c1=O | 16 | inhibition in vivo at 1 mg/kg [8]: 66%
0.3 | 69 | – | 10 | 33 | 120 | CCn1nc(-c2cccc(-c3cccc(C(=O)NC4CC4)c3)c2)cc(NC(=O)Nc2c(Cl)cncc2Cl)c1=O | 43 | fold change (FC) [12]: 1; ED50 [4]: 0.024 mg/kg; inhibition in vivo at 0.1 mg/kg [13]: 70%; inhibition in vivo at 1 mg/kg [6]: 55%; inhibition in vivo at 1 mg/kg [7]: 42%
– | – | – | > 1000 | > 1000 | > 1000 | CCn1nc(-c2cccc(-c3cc(C(=O)NCCN4CCOCC4)cc(C(=O)NC4CC4)c3)c2)cc(NC(=O)Nc2c(Cl)cncc2Cl)c1=O | – | inhibition in vivo at 0.1 mg/kg [14]: 29%; inhibition in vivo at 0.025 mg/kg [15]: 55%
1.1 | 100 | – | – | – | – | CCn1nc(-c2cccc(-c3ccc(O)nc3)c2)cc(NC(=O)Nc2c(Cl)cncc2Cl)c1=O | – | –
1.4 | 75 | 1.7 | – | – | – | CCn1nc(-c2cccc(-c3ccccc3O)c2)cc(NC(=O)Nc2c(Cl)cncc2Cl)c1=O | – | –
0.09 | 67 | – | – | – | – | CCn1nc(-c2cccc(-c3cccc(C(N)=O)c3)c2)cc(NC(=O)Nc2c(Cl)cncc2Cl)c1=O | 20 | ED50 [4]: 0.067 mg/kg; inhibition in vivo at 1 mg/kg [6]: 48%; inhibition in vivo at 1 mg/kg [7]: 15%
2.17 | – | 9 | 17 | 270 | 222 | CCn1nc(-c2cccc(-c3cccc(C(=O)O)c3)c2)cc(NC(=O)Nc2c(Cl)cncc2Cl)c1=O | – | –
0.8 | – | – | – | – | – | CCn1nc(-c2cccc(-c3cccc(O)c3F)c2)cc(NC(=O)Nc2c(Cl)cncc2Cl)c1=O | – | –
0.24 | 57 | – | 13 | 41 | 206 | CCn1nc(-c2cccc(-c3cccc(C(=O)NCCCCCCCN(C)CCO)c3)c2)cc(NC(=O)Nc2c(Cl)cncc2Cl)c1=O | 27 | inhibition in vivo at 0.1 mg/kg [13]: 79%
2.9 | 154 | 27 | – | – | – | CCn1nc(-c2cccc(-c3ccc(O)cc3F)c2)cc(NC(=O)Nc2c(Cl)cncc2Cl)c1=O | – | –
0.4 | – | – | 324 | > 1000 | > 1000 | CCn1nc(-c2cccc(-c3cc(C(=O)NC4CC4)cc(C(=O)NC4CC4)c3)c2)cc(NC(=O)Nc2c(Cl)cncc2Cl)c1=O | – | inhibition in vivo at 0.3 mg/kg [16]: 27%; inhibition in vivo at 0.025 mg/kg [15]: 54%
21 | – | – | – | – | – | CCn1nc(-c2ccccc2)c(C(C)=O)c(Nc2ccc(C(=O)O)cc2)c1=O | – | –
1.3 | 202 | – | – | – | – | CCn1nc(-c2cccc(-c3ccc(F)cc3O)c2)cc(NC(=O)Nc2c(Cl)cncc2Cl)c1=O | – | –
0.19 | – | – | 634 | > 1000 | > 1000 | CCn1nc(-c2cccc(-c3cc(C#N)cc(C(=O)NC4CC4)c3)c2)cc(NC(=O)Nc2c(Cl)cncc2Cl)c1=O | – | –
